Experimental data: ChEMBL document CHEMBL2029265, “2-(Pyrrolidin-1-yl)ethyl-3,4-dihydroisoquinolin-1(2H)-one derivatives as potent and selective histamine-3 receptor antagonists” (J Med Chem, 2012); call rule not given here

Experiments:
Liver = test: Metabolic stability in beagle dog liver microsomes assessed as GSH adduct formation at 1 uM after 30 mins in presence of NADPH and UDPGA; type: ADME, Canis lupus familiaris, Microsome; details: 0.5 h
Procedure, shortened: (§1)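 Incubations used liver microsomes with NADPH + UDPGA. Glutathione adduct formation was monitored.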

[1] = Apparent permeability from apical to basolateral side of human Caco2 cells; type: ADME, cell-based; details: Caco-2
Procedure, shortened: (§2)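 Permeability was measured across Caco-2 epithelial monolayers in both the apical→basolateral and basolateral→apical directions. Apparent permeability is reported in 10−6 cm/s, and a directional ratio (B→A over A→B) was derived.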

Cytochrome P450 2C19 = Cytochrome P450 2C19 (Homo sapiens, UniProt P33261); test: Inhibition of CYP2C19 in human liver microsomes up to 100 uM; type: ADME, Microsome
Procedure, shortened: (§3)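 Human liver microsomes were incubated with test article at varying concentrations up to 100 μM. Activities measured were CYP1A2, 2A6, 2B6, 2C8, 2C9, 2C19 and 2D6, plus CYP3A4 via midazolam 1′-hydroxylation and via testosterone 6β-hydroxylation.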

Cytochrome P450 3A4 [2] = molecular target: T1, Cytochrome P450 3A4 (Homo sapiens, UniProt P08684); test: Inhibition of CYP3A4 in human liver microsomes up to 100 uM; type: ADME, Microsome; procedure, shortened: as §3
Cytochrome P450 1A2 = Cytochrome P450 1A2 (Homo sapiens, UniProt P05177); test: Inhibition of CYP1A2 in human liver microsomes up to 100 uM; type: ADME, Microsome; procedure, shortened: as §3
[3] = Fraction unbound in rat plasma; type: ADME, cell-free
Procedure, shortened: (§4)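 Free fraction in human and rat plasma was determined by ultrafiltration.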

Albumin = Albumin (Homo sapiens, UniProt P02768); test: Binding affinity to human serum albumin; type: ADME; details: isolated protein
Procedure, shortened: (§5)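 Binding to human serum albumin and to α1-acid glycoprotein was assessed by Biacore analysis.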

[4] = Apparent permeability from basolateral to apical side of human Caco2 cells; type: ADME, cell-based; details: Caco-2; procedure, shortened: as §2
Liver microsomes [5] = test: Metabolic stability in human liver microsomes assessed as GSH adduct formation at 1 uM after 30 mins in presence of NADPH and UDPGA; type: ADME, Microsome; details: 0.5 h; procedure, shortened: as §1
[6] = molecular target: Sodium-dependent dopamine transporter (Homo sapiens, UniProt Q01959); test: Binding affinity to DAT
Brain = test: AUC (0 to infinity) in rat brain at 10 mg/kg, po; type: ADME, organism-based; parameters: dose 10 mg/kg, route oral, time infinity; details: in vivo
Procedure, shortened: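 Rats were dosed orally at 10 mg/kg. AUC0→∞ was determined in both brain and plasma, and the brain/plasma ratio was calculated from the two AUCs.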

[7] = Half life in human liver microsomes at 1 uM after 30 mins in presence of NADPH and UDPGA; type: ADME, Microsome
Procedure, shortened: (§6)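 Liver microsomes from rat, dog, monkey and human were incubated with phase I + II cofactors (NADPH + UDPGA). Half-life was measured in minutes.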

[8] = Ratio of Brain AUC (0 to infinity) to plasma AUC (0 to infinity) in rat at 10 mg/kg, po; type: ADME, organism-based; parameters: dose 10 mg/kg, route oral; details: read-out: BPR
Procedure, shortened: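 Rats dosed orally at 10 mg/kg; brain and plasma AUC0→∞ measured, ratio taken as brain/plasma. Oral vehicle 2% Tween/0.5% methyl cellulose in water.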

Histamine H1 receptor = Histamine H1 receptor (Homo sapiens, UniProt P35367); test: Binding affinity to H1 receptor
Cytochrome P450 2C8 = Cytochrome P450 2C8 (Homo sapiens, UniProt P10632); test: Inhibition of CYP2C8 in human liver microsomes up to 100 uM; type: ADME, Microsome; procedure, shortened: as §3
Histamine H2 receptor = Histamine H2 receptor (Homo sapiens, UniProt P25021); test: Binding affinity to H2 receptor
[9] = Fraction unbound in human plasma; type: ADME, cell-free; procedure, shortened: as §4
[10] = molecular target: 5-hydroxytryptamine receptor 6 (Homo sapiens, UniProt P50406); test: Binding affinity to 5-HT6 receptor
[11] = molecular target: T2, 5-hydroxytryptamine receptor 1A (Homo sapiens, UniProt P08908); test: Binding affinity to 5-HT1A receptor
T2 sequence (P08908 whole entry): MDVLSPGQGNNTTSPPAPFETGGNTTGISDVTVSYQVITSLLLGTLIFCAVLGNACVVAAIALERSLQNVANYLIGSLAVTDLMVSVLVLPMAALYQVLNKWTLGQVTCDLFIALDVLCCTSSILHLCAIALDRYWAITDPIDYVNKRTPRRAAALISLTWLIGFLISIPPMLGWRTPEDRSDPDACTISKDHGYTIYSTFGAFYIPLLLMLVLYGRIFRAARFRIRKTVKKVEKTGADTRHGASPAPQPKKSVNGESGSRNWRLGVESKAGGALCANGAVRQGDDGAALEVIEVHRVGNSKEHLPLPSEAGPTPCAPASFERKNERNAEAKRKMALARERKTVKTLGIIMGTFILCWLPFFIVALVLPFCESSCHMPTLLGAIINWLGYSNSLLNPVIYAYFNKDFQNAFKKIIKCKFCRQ

Histamine H3 receptor [12] = molecular target: T3, Histamine H3 receptor (Homo sapiens, UniProt Q9Y5N1); test: Inverse agonist activity at human H3 receptor expressed in HEK293T cells assessed as inhibition of {35S]GTPgamma binding; type: cell-based, HEK-293T
Procedure, shortened: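 Basal [35S]GTPγS binding was measured in membranes from HEK cells expressing human H3 receptor, across a range of concentrations. EC50 and maximal inhibition relative to basal binding were derived.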

Liver microsomes [13] = test: Metabolic stability in Sprague-Dawley rat liver microsomes assessed as GSH adduct formation at 1 uM after 30 mins in presence of NADPH and UDPGA; type: ADME, Microsome; details: 0.5 h; procedure, shortened: as §1
Cytochrome P450 3A4 [14] = molecular target: T1, Cytochrome P450 3A4; test: Inhibition of CYP3A4-mediated testosterone-6beta-hydroxylation activity in human liver microsomes at 100 uM; type: ADME, Microsome; procedure, shortened: as §3
[15] = molecular target: Sodium-dependent serotonin transporter (Homo sapiens, UniProt P31645); test: Binding affinity to 5-HT transporter
Cytochrome P450 3A4 [16] = molecular target: T1, Cytochrome P450 3A4; test: Inhibition of CYP3A4-mediated midazolam-1'-hydroxylation activity in human liver microsomes at 100 uM; type: ADME, Microsome; procedure, shortened: as §3
[17] = molecular target: 5-hydroxytryptamine receptor 2B (Homo sapiens, UniProt P41595); test: Binding affinity to 5-HT2B receptor
[18] = Half life in beagle dog liver microsomes at 1 uM after 30 mins in presence of NADPH and UDPGA; type: ADME, Canis lupus familiaris, Microsome; procedure, shortened: as §6
Cytochrome P450 2A6 = Cytochrome P450 2A6 (Homo sapiens, UniProt P11509); test: Inhibition of CYP2A6 in human liver microsomes up to 100 uM; type: ADME, Microsome; procedure, shortened: as §3
[19] = Half life in cynomolgus monkey liver microsomes at 1 uM after 30 mins in presence of NADPH and UDPGA; type: ADME, Macaca fascicularis, Microsome; procedure, shortened: as §6
Cytochrome P450 2B6 = Cytochrome P450 2B6 (Homo sapiens, UniProt P20813); test: Inhibition of CYP2B6 in human liver microsomes up to 100 uM; type: ADME, Microsome; procedure, shortened: as §3
Histamine H3 receptor [20] = molecular target: T3, Histamine H3 receptor; test: Displacement of [3H]-(R)-alpha-methylhistamine from human H3 receptor expressed in HEK293T cells after 120 mins by scintillation counting; type: cell-based, HEK-293T
Cytochrome P450 2C9 = Cytochrome P450 2C9 (Homo sapiens, UniProt P11712); test: Inhibition of CYP2C9 in human liver microsomes up to 100 uM; type: ADME, Microsome; procedure, shortened: as §3
[21] = Binding affinity to human alpha1-acid glycoprotein; type: ADME; procedure, shortened: as §5
[22] = molecular target: T4, Alpha-2A adrenergic receptor (Homo sapiens, UniProt P08913); test: Binding affinity to alpha-2A receptor
T4 sequence (P08913 whole entry): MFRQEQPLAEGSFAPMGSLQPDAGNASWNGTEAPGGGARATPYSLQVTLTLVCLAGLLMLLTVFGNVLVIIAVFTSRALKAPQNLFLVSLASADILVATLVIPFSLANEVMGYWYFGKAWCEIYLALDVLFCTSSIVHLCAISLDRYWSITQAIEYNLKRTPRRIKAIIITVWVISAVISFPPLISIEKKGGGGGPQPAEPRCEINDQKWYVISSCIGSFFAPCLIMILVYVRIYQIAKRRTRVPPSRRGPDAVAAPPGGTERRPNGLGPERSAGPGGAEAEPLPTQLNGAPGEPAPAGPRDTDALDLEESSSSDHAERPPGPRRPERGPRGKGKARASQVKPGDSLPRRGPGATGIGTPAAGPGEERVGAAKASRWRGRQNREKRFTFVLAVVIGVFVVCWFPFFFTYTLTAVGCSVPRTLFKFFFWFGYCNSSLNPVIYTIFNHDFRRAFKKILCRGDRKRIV

D(2) dopamine receptor = D(2) dopamine receptor (Homo sapiens, UniProt P14416); test: Binding affinity to D2 receptor
Cytochrome P450 2D6 = Cytochrome P450 2D6 (Homo sapiens, UniProt P10635); test: Inhibition of CYP2D6 in human liver microsomes up to 100 uM; type: ADME, Microsome; procedure, shortened: as §3
[23] = Half life in Sprague-Dawley rat liver microsomes at 1 uM after 30 mins in presence of NADPH and UDPGA; type: ADME, Microsome; procedure, shortened: as §6
Plasma = test: AUC (0 to infinity) in rat plasma at 10 mg/kg, po; type: ADME, organism-based; parameters: time infinity, dose 10 mg/kg, route oral; details: in vivo
[24] = Metabolic stability in cynomolgus monkey liver microsomes assessed as GSH adduct formation at 1 uM after 30 mins in presence of NADPH and UDPGA; type: ADME, Macaca fascicularis, Microsome; details: 0.5 h; procedure, shortened: as §1

T1 sequence (P08684 whole entry): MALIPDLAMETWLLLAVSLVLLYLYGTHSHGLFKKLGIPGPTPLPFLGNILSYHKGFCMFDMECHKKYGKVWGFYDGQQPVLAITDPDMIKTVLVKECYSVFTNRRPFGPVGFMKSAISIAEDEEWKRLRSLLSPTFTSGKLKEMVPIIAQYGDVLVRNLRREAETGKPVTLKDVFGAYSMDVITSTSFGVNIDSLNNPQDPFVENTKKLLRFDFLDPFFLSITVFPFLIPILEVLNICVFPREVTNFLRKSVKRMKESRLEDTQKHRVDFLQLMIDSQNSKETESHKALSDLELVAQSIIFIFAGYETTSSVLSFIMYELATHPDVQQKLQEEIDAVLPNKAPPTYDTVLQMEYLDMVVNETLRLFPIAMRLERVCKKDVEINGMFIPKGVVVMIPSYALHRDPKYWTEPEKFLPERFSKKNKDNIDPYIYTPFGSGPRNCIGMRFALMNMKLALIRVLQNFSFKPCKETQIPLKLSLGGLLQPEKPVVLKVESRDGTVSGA
T3 sequence (Q9Y5N1 whole entry): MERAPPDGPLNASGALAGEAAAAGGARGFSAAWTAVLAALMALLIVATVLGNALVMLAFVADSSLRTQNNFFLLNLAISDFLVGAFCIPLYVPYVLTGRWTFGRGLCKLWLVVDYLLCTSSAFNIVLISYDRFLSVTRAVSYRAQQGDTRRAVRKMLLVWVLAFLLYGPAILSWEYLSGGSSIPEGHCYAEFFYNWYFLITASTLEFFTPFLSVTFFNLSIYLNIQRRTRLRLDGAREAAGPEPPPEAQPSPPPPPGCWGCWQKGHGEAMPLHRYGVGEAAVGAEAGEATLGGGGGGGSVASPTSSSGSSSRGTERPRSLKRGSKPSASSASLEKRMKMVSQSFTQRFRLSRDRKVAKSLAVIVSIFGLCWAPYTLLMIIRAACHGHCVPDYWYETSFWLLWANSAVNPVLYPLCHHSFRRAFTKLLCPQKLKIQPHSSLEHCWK
5-hydroxytryptamine receptor 6, sequence (P50406 whole entry): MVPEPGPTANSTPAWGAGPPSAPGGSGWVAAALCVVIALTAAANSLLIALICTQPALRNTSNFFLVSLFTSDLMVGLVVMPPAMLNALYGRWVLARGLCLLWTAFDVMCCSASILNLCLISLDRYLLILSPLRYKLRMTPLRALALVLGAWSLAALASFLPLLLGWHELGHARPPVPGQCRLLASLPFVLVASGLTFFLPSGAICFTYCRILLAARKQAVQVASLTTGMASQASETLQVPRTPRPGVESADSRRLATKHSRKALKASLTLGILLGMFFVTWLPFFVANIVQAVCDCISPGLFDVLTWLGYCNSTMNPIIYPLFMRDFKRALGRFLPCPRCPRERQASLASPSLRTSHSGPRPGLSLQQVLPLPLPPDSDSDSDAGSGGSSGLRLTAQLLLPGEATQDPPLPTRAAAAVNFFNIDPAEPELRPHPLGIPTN
Histamine H1 receptor, sequence (P35367 whole entry): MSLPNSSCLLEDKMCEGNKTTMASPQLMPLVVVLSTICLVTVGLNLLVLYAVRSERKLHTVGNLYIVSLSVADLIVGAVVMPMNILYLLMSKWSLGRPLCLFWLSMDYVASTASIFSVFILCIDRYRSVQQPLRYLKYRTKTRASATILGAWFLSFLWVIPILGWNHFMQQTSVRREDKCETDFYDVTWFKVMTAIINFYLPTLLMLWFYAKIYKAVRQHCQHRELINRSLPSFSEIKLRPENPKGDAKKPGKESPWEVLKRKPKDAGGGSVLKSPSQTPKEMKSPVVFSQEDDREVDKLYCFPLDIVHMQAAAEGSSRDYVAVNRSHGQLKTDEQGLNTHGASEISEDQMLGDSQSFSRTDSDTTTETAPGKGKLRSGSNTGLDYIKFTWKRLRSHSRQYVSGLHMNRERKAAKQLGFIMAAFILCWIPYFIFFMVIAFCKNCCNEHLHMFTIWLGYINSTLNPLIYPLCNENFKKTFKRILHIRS
Albumin, sequence (P02768 whole entry): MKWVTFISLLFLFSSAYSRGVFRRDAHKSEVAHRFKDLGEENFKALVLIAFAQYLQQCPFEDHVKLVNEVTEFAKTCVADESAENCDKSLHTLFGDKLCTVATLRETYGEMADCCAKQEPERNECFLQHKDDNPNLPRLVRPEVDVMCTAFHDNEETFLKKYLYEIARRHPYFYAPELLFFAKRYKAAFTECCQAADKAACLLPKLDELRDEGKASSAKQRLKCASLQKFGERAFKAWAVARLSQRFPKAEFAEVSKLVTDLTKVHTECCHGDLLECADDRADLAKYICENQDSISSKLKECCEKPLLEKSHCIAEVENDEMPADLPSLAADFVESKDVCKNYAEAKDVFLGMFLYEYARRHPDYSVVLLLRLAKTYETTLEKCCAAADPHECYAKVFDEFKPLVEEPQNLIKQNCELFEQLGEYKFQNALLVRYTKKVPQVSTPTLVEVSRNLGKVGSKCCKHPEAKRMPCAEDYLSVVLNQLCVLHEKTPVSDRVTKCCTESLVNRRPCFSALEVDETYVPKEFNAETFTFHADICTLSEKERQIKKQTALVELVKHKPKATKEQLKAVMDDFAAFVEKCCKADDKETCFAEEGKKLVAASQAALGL
Cytochrome P450 1A2, sequence (P05177 whole entry): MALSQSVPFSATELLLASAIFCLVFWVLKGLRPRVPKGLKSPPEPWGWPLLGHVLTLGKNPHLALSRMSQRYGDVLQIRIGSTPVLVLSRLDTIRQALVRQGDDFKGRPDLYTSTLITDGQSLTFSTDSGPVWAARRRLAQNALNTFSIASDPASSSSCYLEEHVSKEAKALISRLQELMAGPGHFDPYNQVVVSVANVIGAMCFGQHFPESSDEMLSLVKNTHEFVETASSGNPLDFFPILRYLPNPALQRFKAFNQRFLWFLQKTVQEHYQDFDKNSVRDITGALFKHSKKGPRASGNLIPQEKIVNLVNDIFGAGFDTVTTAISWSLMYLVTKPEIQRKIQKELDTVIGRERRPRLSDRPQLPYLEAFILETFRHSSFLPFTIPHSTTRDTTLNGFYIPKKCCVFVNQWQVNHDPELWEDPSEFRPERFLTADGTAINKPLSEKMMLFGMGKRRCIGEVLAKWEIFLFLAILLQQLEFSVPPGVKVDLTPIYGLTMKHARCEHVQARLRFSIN
Cytochrome P450 2C19, sequence (P33261 whole entry): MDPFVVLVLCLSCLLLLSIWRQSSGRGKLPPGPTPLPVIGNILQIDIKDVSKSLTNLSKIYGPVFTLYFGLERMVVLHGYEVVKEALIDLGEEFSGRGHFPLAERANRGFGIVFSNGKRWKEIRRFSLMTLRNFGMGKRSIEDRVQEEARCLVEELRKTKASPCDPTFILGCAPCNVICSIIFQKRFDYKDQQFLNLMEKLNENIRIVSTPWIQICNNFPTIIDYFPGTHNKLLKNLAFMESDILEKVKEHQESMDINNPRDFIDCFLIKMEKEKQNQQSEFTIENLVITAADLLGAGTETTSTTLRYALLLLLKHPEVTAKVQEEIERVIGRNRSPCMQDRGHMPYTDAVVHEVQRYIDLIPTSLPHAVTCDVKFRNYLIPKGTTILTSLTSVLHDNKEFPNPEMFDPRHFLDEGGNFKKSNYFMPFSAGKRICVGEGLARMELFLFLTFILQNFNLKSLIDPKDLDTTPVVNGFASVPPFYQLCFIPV
Cytochrome P450 2C8, sequence (P10632 whole entry): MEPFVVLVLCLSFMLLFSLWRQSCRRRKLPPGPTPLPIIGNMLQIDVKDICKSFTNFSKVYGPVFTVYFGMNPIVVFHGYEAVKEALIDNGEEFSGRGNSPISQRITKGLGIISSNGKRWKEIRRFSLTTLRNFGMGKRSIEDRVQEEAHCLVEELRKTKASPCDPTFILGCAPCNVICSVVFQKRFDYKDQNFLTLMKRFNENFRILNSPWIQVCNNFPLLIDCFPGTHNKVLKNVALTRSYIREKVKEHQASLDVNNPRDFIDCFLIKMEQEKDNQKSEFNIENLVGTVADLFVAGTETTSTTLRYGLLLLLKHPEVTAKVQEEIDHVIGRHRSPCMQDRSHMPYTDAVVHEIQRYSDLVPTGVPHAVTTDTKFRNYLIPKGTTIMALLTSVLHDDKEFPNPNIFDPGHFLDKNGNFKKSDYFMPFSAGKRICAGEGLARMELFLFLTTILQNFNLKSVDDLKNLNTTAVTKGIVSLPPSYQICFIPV
Cytochrome P450 2C9, sequence (P11712 whole entry): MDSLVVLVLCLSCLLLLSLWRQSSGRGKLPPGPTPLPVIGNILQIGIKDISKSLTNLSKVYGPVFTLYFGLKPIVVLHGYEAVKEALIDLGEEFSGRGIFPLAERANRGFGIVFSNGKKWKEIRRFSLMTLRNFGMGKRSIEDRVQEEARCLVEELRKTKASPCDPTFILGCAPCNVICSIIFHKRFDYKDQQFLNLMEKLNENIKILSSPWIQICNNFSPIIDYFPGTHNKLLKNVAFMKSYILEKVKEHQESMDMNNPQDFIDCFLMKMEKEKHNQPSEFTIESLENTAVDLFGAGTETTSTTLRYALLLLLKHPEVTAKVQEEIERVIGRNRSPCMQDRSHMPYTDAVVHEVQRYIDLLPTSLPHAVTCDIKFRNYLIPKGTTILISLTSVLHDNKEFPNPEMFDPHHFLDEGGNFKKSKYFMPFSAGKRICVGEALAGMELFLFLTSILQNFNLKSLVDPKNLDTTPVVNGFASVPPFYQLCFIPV
5-hydroxytryptamine receptor 2B, sequence (P41595 whole entry): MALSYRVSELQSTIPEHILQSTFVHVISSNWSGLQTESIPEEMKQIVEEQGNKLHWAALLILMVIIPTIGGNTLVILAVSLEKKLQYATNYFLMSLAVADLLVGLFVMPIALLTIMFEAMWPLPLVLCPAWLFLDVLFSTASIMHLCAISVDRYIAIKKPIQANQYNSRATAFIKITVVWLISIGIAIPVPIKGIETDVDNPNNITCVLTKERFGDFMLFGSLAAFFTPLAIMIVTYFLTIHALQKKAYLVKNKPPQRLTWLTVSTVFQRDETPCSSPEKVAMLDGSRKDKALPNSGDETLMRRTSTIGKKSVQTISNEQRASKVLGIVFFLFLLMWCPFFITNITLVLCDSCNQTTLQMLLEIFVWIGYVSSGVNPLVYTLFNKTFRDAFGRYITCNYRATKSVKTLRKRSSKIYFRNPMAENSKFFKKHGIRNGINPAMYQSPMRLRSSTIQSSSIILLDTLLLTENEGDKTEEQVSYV

## CN(C)C(=O)c1ccc(-c2ccc3c(c2)CCN(CCN2CCCC2)C3=O)cc1
Liver
  Stability: Stable
[1]
  Papp A→B: 12.1 ×10⁻⁶ cm/s
Cytochrome P450 2C19
  inhibition (INH): Not Active
Cytochrome P450 3A4 [2]
  inhibition (INH): Not Active
Cytochrome P450 1A2
  inhibition (INH): Not Active
[3]
  fraction unbound: 0.5
Albumin
  Activity: Toxic
[4]
  Papp B→A: 31.1 ×10⁻⁶ cm/s
Liver microsomes [5]
  Stability: Stable
[6]
  Ki: > 10 µM
Brain
  AUC: 642 ng·h/g
[7]
  half-life at 1 µM: 69 min
[8]
  Kp: 0.27
Histamine H1 receptor
  Ki: > 10 µM
Cytochrome P450 2C8
  inhibition (INH): Not Active
Histamine H2 receptor
  Ki: > 55 µM
[9]
  fraction unbound: 0.59
[10]
  Ki: > 10 µM
[11]
  Ki: 8.67 µM
Histamine H3 receptor [12]
  EC50: 0.0107 µM
Liver microsomes [13]
  Stability: Stable
Cytochrome P450 3A4 [14]
  inhibition (INH): Not Active
[15]
  Ki: > 3 µM
Cytochrome P450 3A4 [16]
  inhibition (INH): Not Active
[17]
  Ki: > 10 µM
[18]
  half-life at 1 µM: 47 min
Cytochrome P450 2A6
  inhibition (INH): Not Active
[19]
  half-life at 1 µM: > 60 min
Cytochrome P450 2B6
  inhibition (INH): Not Active
Histamine H3 receptor [20]
  Ki: 0.0009 µM
Cytochrome P450 2C9
  inhibition (INH): Not Active
[21]
  Activity: Toxic
[22]
  Ki: > 3 µM
D(2) dopamine receptor
  Ki: > 10 µM
Cytochrome P450 2D6
  inhibition (INH): Not Active
[23]
  half-life at 1 µM: 26 min
Plasma
  AUC: 2369 ng·h/g
[24]
  Stability: Stable
